KCNQ1 act: potentiators or activators of KCNQ1 channel, primary screen, cell-based, thallium flux, high-throughput. Potassium voltage-gated channel subfamily KQT member 1 (Homo sapiens), P51787. CHO-K1 KCNQ1, thallium flux FluxOR fluorescence; stronger effect = higher value. B-score at 10 µM. 0.35% of 310,000 active. AID 2648, 2010;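 active = fluorescence ratio B-score, a plate-corrected score, at least three library SD, with initial intensity B-score within 5 SD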
Target sequence (P51787 whole entry, looked up): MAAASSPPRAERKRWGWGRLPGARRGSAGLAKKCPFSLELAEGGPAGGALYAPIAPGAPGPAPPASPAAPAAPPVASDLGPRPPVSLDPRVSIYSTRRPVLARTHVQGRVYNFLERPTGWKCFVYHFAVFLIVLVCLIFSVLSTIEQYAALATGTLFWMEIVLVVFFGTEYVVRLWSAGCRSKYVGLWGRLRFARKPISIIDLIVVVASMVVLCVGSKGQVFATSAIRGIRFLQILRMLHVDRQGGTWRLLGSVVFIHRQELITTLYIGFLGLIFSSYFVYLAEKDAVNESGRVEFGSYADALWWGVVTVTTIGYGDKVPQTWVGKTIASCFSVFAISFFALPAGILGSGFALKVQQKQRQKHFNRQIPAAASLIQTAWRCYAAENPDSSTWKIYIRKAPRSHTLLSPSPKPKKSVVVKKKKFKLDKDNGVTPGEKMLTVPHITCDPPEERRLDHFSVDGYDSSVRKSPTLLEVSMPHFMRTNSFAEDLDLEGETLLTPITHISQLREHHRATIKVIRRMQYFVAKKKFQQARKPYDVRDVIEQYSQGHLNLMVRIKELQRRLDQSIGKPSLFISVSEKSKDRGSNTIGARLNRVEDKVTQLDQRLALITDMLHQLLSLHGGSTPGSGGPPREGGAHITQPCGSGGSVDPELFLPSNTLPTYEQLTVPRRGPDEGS
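Medium – assay buffer, equal DMSO in all wells · Material – CHO-K1 cell line with stable KCNQ1 potassium channel expression · Signal – kinetic FluxOR thallium fluorescence, 10-s 1-Hz baseline, 110-s post-stimulus read · Compound – single concentration per compound, DMSO matched to controls · Schedule – 37 °C overnight plating, 90-min dark dye load, 20-min compound pretreatment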
hERG rescue: hERG rescue from dofetilide block, primary screen, cell-based, CHO-hERG, FluxOR thallium flux, dofetilide IC70; 0.51% of 310,000 active; activation (rescue from dofetilide block), less the hit threshold, % at 10 µM; Voltage-gated inwardly rectifying potassium channel KCNH2 (Homo sapiens), Q12809; dofetilide IC70 present; AID 1511, 2009;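 active = activation above the mean of controls blocked by dofetilide plus 5 SD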;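 note: thallium influx through hERG after potassium depolarization seen as dye fluorescence rise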
Kir21 inh: inhibitors of mouse Kir2.1 inward-rectifier potassium channel; Inward rectifier potassium channel 2 (Mus musculus), P35561; HEK293-Kir2.1, FluxOR thallium flux fluorescence; stronger effect = lower value; B-score at 10 µM; 0.85% of 310,000 active;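 active = fluorescence ratio B-score at or below minus 3 SD of library scores, with starting-brightness B-score within 2 SD, cut at about -4.2 in these data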;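 note: channel flux triggered by added potassium and thallium sulfate stimulus; B-score of peak minus minimum fluorescence over baseline after thallium stimulus; more negative B-score means stronger Kir2.1 block with less thallium influx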
KCNQ1 block: inhibitors of human KCNQ1 channel, primary screen, cell-based, thallium flux, high-throughput; Potassium voltage-gated channel subfamily KQT member 1 (Homo sapiens), P51787; CHO-K1 KCNQ1, FluxOR thallium flux fluorescence; stronger effect = higher value; B-score at 10 µM; 1.3% of 310,000 active;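 active = compounds whose thallium flux B-score, printed positive for inhibition, exceeds three library SD while starting fluorescence stays within three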;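 note: channel opened by potassium depolarization with thallium stimulus after 20 min compound exposure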
KCNK9 block: KCNK9 potassium channel inhibitors, primary screen, HEK293 cells, thallium flux | 1.2% of 310,000 active | B-score at 10 µM | FluxOR thallium flux fluorescence; stronger effect = lower value;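 active = ratio B-score over 3 SD below the library mean, with starting fluorescence within 5 SD of its mean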;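 note: negative B-score means less thallium flux so channel inhibition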
KCNK3 block: human KCNK3 channel inhibitors, primary screen, CHO cells, FluxOR thallium flux, B-score; Potassium channel subfamily K member 3 (Homo sapiens), O14649; FluxOR fluorescence; stronger effect = lower value; B-score at 10 µM; 0.84% of 340,000 active; AID 602410, 2012;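 active = B-score under library mean minus 4 SD, starting fluorescence ratio at most library mean plus 5 SD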;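 note: more negative B-score means stronger inhibition of thallium flux through KCNK3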
Active calls of the source: *; i = inactive; . = no result given. This is a sample that favours compounds with a hit; in the whole collection about 3.7% have one here.

SMILES | KCNQ1 act | hERG rescue | Kir21 inh | KCNQ1 block | KCNK9 block | KCNK3 block
CN(C(=O)c1cc([N+](=O)[O-])ccc1NCc1cccnc1)c1ccccc1 | i | -6.7 | -0.77 | i | i | i
COc1ccccc1N1N=C(c2ccc([N+](=O)[O-])cc2)CC1c1ccccc1 (stereo not drawn) | i | -14.2 | -0.04 | 12* | i | i
c1coc(CN(Cc2cccs2)Cc2nnnn2C2CCCCC2)c1 | i | -3.0 | -0.86 | i | i | i
COc1ccc(N2CCN(C(CNC(=O)C(=O)NCC(OC)OC)c3ccco3)CC2)cc1 (stereo not drawn) | i | -6.5 | 0.86 | i | i | i
COc1ccc(C(=O)Nn2c(C)nc3ccccc3c2=O)cc1 | i | -6.8 | 1.09 | i | i | i
CC(Sc1n[nH]c(N)n1)C(=O)NC1CCCCC1C (stereo not drawn) | 8* | -8.0 | 1.79 | i | i | i
Cc1cc(NC(=O)CSc2ncnc3c2cnn3-c2ccccc2)no1 | i | 13.6* | 0.63 | i | i | i
c1ccc(-c2nc(-c3cccs3)[nH]c2-c2ccccc2)cc1 | i | -4.4 | 1.17 | i | i | i
COc1ccc(/C=C/CN2CCCC(CCC(=O)NCc3ccc(F)c(F)c3)C2)cc1 (stereo not drawn) | i | -14.8 | -4.9* | i | i | i
Cc1ccc(S(=O)(=O)Oc2ccccc2/C=N/NC(N)=S)cc1 | i | -6.9 | -0.07 | i | i | i
O=C(N/N=C/c1ccc(-c2cccc([N+](=O)[O-])c2)o1)[C@H]1C[C@@H]1c1ccccc1 | i | -8.1 | -3.98 | i | -10.4* | i
Cc1ccc(-c2cc(-c3ccc(F)cc3)n[nH]2)c(O)c1 | i | -2.6 | -0.87 | 6* | i | i
CSCCOC(=O)C1=C(C)NC(=O)CC1c1ccccc1Cl (stereo not drawn) | i | -6.1 | -5.53* | i | i | i
CCN1CCN(Cc2cc(=O)oc3cc4c(cc23)CCC4)CC1 | i | -25.0 | -0.83 | 8* | i | i
Cc1ccc(C)c(CNC(=O)Nc2ccccc2)c1 | i | -5.8 | -0.29 | i | i | i
O=C(Oc1cccc(-n2cnnn2)c1)c1ccco1 | i | 0.2 | -0.02 | i | i | i
COc1ccc(/C=C2\SC(=O)N(CC(=O)NCCCn3ccnc3)C2=O)cc1 | i | -7.3 | -0.24 | 7* | i | i
O=C(Nc1ccccc1)NC1CCCCCCC1 | i | -8.1 | -1.65 | i | i | i
Cc1ncsc1C(=O)N1N=C2/C(=C/c3ccc(N4CCOCC4)cc3)CCCC2C1c1ccc(N2CCOCC2)cc1 (stereo not drawn) | i | -12.5 | 0.38 | i | i | i
O=[N+]([O-])c1ccc(O)c(Nc2ncnc3ccc(Br)cc23)c1 | i | -5.8 | -0.06 | 7* | i | i
CCc1cccc(NC(=O)CCCn2nc(CC)n3c(cc4occc43)c2=O)c1 | i | -11.0 | -5.02* | i | i | i
Cn1c2ccccc2c(=O)c2ccc(C#Cc3ccc(N)cc3)cc21 | i | -16.7 | 0.21 | i | -7.34* | i
Cc1ccc(C(=O)Nc2ccc(N3CCN(C)CC3)cc2)cc1C | i | 0.1 | 0.26 | i | i | i
Cc1nnc(SCC(=O)Nc2nccs2)o1 | i | -8.5 | -0.67 | i | i | i
Cc1ccccc1OC(C)C(=O)NCCC1=CCCCC1 (stereo not drawn) | i | -7.4 | -8.87* | i | i | i
SMILES | KCNQ1 act | hERG rescue | Kir21 inh | KCNQ1 block | KCNK9 block | KCNK3 block
COc1ccc(Cl)cc1NC(=O)COC(=O)c1cc(NS(=O)(=O)c2cccs2)ccc1O | i | -8.2 | -0.03 | i | i | i
N=C1C(c2ccccc2)=C(O)CN1c1cccc(S(=O)(=O)N2CCCCC2)c1 | i | -18.2 | -1.04 | i | i | i
O=C(NCCCN1CCOCC1)NC12CC3CC(CC(C3)C1)C2 | i | -6.6 | -0.39 | 6* | i | i
CCC(NC(=O)C(C)NC)C(=O)N1CCCC1C(=O)NC1CCCc2ccccc21 (stereo not drawn) | . | . | . | . | . | i
Cc1ccc(C)c(Oc2cc(NC(=O)CCCn3nc(C)c([N+](=O)[O-])c3C)cc([N+](=O)[O-])c2)c1 | i | -0.7 | 0.8 | i | -7.74* | i
COc1ccc(-c2nn(-c3ccccc3)cc2CNC[C@H]2O[C@@H](n3cnc4c(N)ncnc43)[C@H](O)[C@@H]2O)cc1 | . | . | . | . | . | i
Cc1ccc(NC(=O)C(C)OC(=O)CCC2CCCCC2)cc1 (stereo not drawn) | i | -8.5 | -1.35 | i | i | i
Cc1cnc(C(=O)OC(C(=O)c2ccccc2)c2ccccc2)cn1 (stereo not drawn) | . | . | . | . | . | i
COc1cc(CNC2CCCCCC2)cc(OC)c1O | i | 2.0 | -0.28 | i | i | i
CS(=O)(=O)Nc1ccc(C2=NN(S(=O)(=O)c3ccccc3)C(c3cccs3)C2)cc1 (stereo not drawn) | i | -6.9 | -1.54 | i | -8.07* | i
CC(CCc1ccccc1)NC(=O)CN(C)Cc1ccc(F)cc1 (stereo not drawn) | i | -8.1 | -4.48* | i | i | i
c1csc(-c2nc3c4ccccc4c4ccccc4c3[nH]2)c1 | i | -6.3 | -0.01 | i | i | -10*
CCOC(=O)c1ccccc1NC(=O)Cn1c(-c2nonc2N)nc2ccccc21 | i | -17.3 | -0.46 | i | -7.57* | i
O=C(c1ccco1)N1CCN(C(=O)c2ccc(COc3ccc4c(c3)CCC4)o2)CC1 | i | -1.3 | -1.05 | i | -8.04* | i
CCOC(=O)c1[nH]c(=O)[nH]c1COC(=O)c1cc2ccccc2o1 | i | 6.2* | -1.14 | i | i | i
N#Cc1ccc(NC(=O)Nc2ccc(Oc3ccc(NC(=O)Nc4ccc(C#N)cc4)cc3)cc2)cc1 | i | -15.1 | -0.72 | 9* | i | i
c1ccc(C(c2ccccc2)c2noc(CN3CCC(c4ccncc4)CC3)n2)cc1 | i | -23.3 | -0.7 | i | i | i
CCOC(=O)Nc1ccc2c(c1)N(C(=O)CN1CCN(CCO)CC1)c1ccccc1CC2 | i | -0.5 | 0.85 | i | i | i

Assay outcomes as filed in PubChem.
